Reference: ChEMBL document CHEMBL1124197, “3-[1-(2-Benzoxazolyl)hydrazino]propanenitrile derivatives: inhibitors of immune complex induced inflammation” (1988)
Calls of active or inactive are those of the source. The rule behind the calls is not given here.

Key:
Rattus norvegicus [1] = test: In vivo inhibition of rat dermal passive revers arthus reaction following p.o. administration; Inactive.; assay type: functional, organism-based
Rattus norvegicus [2] = organism: Rattus norvegicus; test: Effective dose required for 40% inhibition of rat dermal reverse passive Arthus reaction (RPAR); assay type: functional
Procedure, shortened: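 Fasted male rats received BSA intravenously and about 1 h later a challenge of rabbit anti-BSA given intradermally. Compound was dosed orally 30 min before the challenge. Rats were killed 4 h later and dermal lesion size was measured. ED40 with 95% confidence limits came from least-squares regression.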

Rattus norvegicus [3] = organism: Rattus norvegicus; test: Inhibition of pleural reverse passive Arthus reactions (RPAR) in rat (exudate volume); assay type: functional
Procedure, shortened: (§1)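 Fasted male rats were given BSA intravenously, then about 1 h later rabbit anti-BSA intrapleurally. Oral dosing was 30 min before the challenge. After 4 h the rats were killed and pleural exudate fluid volume and white blood cell accumulation were determined. ED50 with 95% confidence limits came from least-squares regression.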

Rattus norvegicus [4] = organism: Rattus norvegicus; test: Inhibition of pleural reverse passive Arthus reactions (exudate white blood cells (WBC)); assay type: functional; procedure, shortened: as §1
Rattus norvegicus [5] = organism: Rattus norvegicus; test: Effect in rat pleural Carrageenan test (exudate volume); assay type: functional
Rattus norvegicus [6] = organism: Rattus norvegicus; test: Effect in rat pleural Carrageenan test (exudate white blood cells (WBC)); assay type: functional

SMILES | ED40 (Rattus norvegicus [2]) [µM/kg] | further results
CCOC(=O)c1ccc2oc(N(N)CCC#N)nc2c1 |  | ED40 (Rattus norvegicus [1]): inactive
Cc1cc(Cl)cc2nc(N(N)CCC#N)oc12 | 191 | 
N#CCCN(N)c1nc2c(ccc3ccccc32)o1 | 346 | 
N#CCCN(N)c1nc2ccccc2o1 | 84 | ED50 (Rattus norvegicus [3]): 238 µmol/kg; ED50 (Rattus norvegicus [4]): 243 µmol/kg; ED50 (Rattus norvegicus [5]): 105 µmol/kg; ED50 (Rattus norvegicus [6]): 171 µmol/kg
N#CCCSc1nc2ccccc2o1 | 1268 | 
Cc1cc2oc(N(N)CCC#N)nc2c(C)c1C | 139 | 
COCCN(N)c1nc2cc(OC)ccc2o1 | 43 | 
NN(CC[S+]([O-])c1ccccc1)c1nc2ccccc2o1 (stereo not given) | 719 | 
C=NN(CCC#N)c1nc2ccccc2o1 | 845 | 
NN(CCOc1ccccc1)c1nc2ccccc2o1 | 457 | 
C#CCCN(N)c1nc2ccccc2o1 | 348 | 
N#CCC(=O)N(N)c1nc2ccccc2o1 |  | ED40 (Rattus norvegicus [1]): inactive
NN(CCc1ccccc1)c1nc2ccccc2o1 | 962 | 
CCc1ccc2oc(N(N)CCC#N)nc2c1 | 330 | 
N#CCCN(N)c1nc2cc(C#N)ccc2o1 | 66 | 
Cc1cc(N(N)CCC#N)c2ccccc2n1 | 177 | 
C[C@]12CCC(=O)C=C1CC[C@@H]1[C@@H]2[C@@H](O)C[C@@]2(C)[C@H]1CC[C@]2(O)C(=O)CO [HYDROCORTISONE] | 33 | ED50 (Rattus norvegicus [3]): 38 µmol/kg; ED50 (Rattus norvegicus [4]): 50 µmol/kg; ED50 (Rattus norvegicus [5]): 12 µmol/kg; ED50 (Rattus norvegicus [6]): 9 µmol/kg
N#CCCNc1nc2ccccc2o1 | 1302 | 
Cc1cc(C)c2oc(N(N)CCC#N)nc2c1 | 161 | 
N#CCCN(N)c1nc2cc3ccccc3cc2o1 | 306 | 
CS(=O)(=O)CCN(N)c1nc2ccccc2o1 | 278 | 
N#CCCN(N)c1nc(-c2ccccc2)c(-c2ccccc2)o1 | 332 | 
N#CCCN(N)C1=NS(=O)(=O)c2ccccc21 | 643 | 
CC(CC#N)N(N)c1nc2ccccc2o1 (stereo not given) | 245 | 
C[S+]([O-])c1ccc2oc(N(N)CCC#N)nc2c1 (stereo not given) | 607 | 
N#CCCN(C=O)c1nc2ccccc2o1 |  | ED40 (Rattus norvegicus [1]): inactive

SMILES | ED40 (Rattus norvegicus [2]) [µM/kg] | further results
N#CCCC(N)c1nc2ccccc2o1 (stereo not given) |  | ED40 (Rattus norvegicus [1]): inactive
COCCN(N)c1nc2ccccc2o1 | 300 | 
NN(CCCO)c1nc2ccccc2o1 | 576 | 
NC(=O)CCN(N)c1nc2ccccc2o1 | 1009 | 
CNC(=O)NN(CCC#N)c1nc2ccccc2o1 |  | ED40 (Rattus norvegicus [1]): inactive
N#CCCN(N)c1nc(-c2ccccc2)co1 | 119 | 
N#CCCN(N)c1nc2cccc(Cl)c2o1 | 275 | 
N#CCCN(N)c1ncc(-c2ccccc2)cn1 | 121 | 
COCCN(N)c1nc2cc(Cl)ccc2o1 | 136 | 
N#CCCN(N)c1nccs1 | 390 | 
C/N=C(\S)NN(CCC#N)c1nc2ccccc2o1 |  | ED40 (Rattus norvegicus [1]): inactive
NN(CCc1ccccn1)c1nc2ccccc2o1 | 258 | 
CCNN(CCC#N)c1nc2ccccc2o1 | 196 | 
COc1ccc2oc(N(N)CCC#N)nc2c1 | 59 | ED50 (Rattus norvegicus [3]): 155 µmol/kg; ED50 (Rattus norvegicus [4]): 116 µmol/kg
COCCN(N)c1nc2cc(C)ccc2o1 | 127 | 
CC(C)S(=O)(=O)n1c(N(N)CCC#N)nc2ccccc21 |  | ED40 (Rattus norvegicus [1]): inactive
CSCCN(N)c1nc2ccccc2o1 | 913 | 
N#CCCN(N)c1cnccn1 | 760 | 
N#CCCN(NC=O)c1nc2cc(C(F)(F)F)ccc2o1 | 87 | 
[2H]C([2H])(C#N)CN(N)c1nc2ccccc2o1 | 255 | 
COCCN(N)c1nc2cc(C(F)(F)F)ccc2o1 | 47 | 
C/C=N\N(CCC#N)c1nc2ccccc2o1 | 625 | 
N#CCCN(N)c1nc2cc(Cl)ccc2o1 | 177 | 
CCN(N)c1nc2ccccc2o1 | 254 | 
COC(=O)CCN(N)c1nc2ccccc2o1 | 1208 | 
N#CCCN(NC(N)=O)c1nc2ccccc2o1 |  | ED40 (Rattus norvegicus [1]): inactive

SMILES | ED40 (Rattus norvegicus [2]) [µM/kg] | further results
N#CCCN(N)c1nc2cc(OCc3ccccc3)ccc2o1 |  | ED40 (Rattus norvegicus [1]): inactive
NN(CCC(=O)O)c1nc2ccccc2o1 |  | ED40 (Rattus norvegicus [1]): inactive
N#CCCN(N)c1nc2ccccc2s1 | 128 | 
COC(=O)NN(CCC#N)c1nc2ccccc2o1 | 695 | 
NN(CCN1CCOCC1)c1nc2ccccc2o1 | 825 | 
Cn1c(N(N)CCC#N)nc2ccccc21 | 349 | 
CS(=O)(=O)NN(CCC#N)c1nc2ccccc2o1 |  | ED40 (Rattus norvegicus [1]): inactive
NN(CCS(=O)(=O)c1ccccc1)c1nc2ccccc2o1 |  | ED40 (Rattus norvegicus [1]): inactive
N#CCCN(N)C1=Nc2ccccc2C1 | 265 | 
CCN(CC)CCN(N)c1nc2ccccc2o1 | 611 | 
CCOCCN(N)c1nc2cc(OC)ccc2o1 | 149 | 
Cc1cccc2nc(N(N)CCC#N)oc12 | 250 | 
N#CCCN(N)C1Cc2ccccc2C1 | 565 | 
Cc1ccc2nc(N(N)CCC#N)oc2c1 | 216 | 
CSc1cc(C(C)(C)C)cc2nc(N(N)CCC#N)oc12 | 801 | 
Cc1ccc2oc(N(N)CCC#N)nc2c1 | 83 | ED50 (Rattus norvegicus [3]): 148 µmol/kg; ED50 (Rattus norvegicus [4]): 175 µmol/kg
N#CCCN(N)c1ncco1 | 360 | 
CSc1ccc2oc(N(N)CCC#N)nc2c1 | 399 | 
NN(CCOc1ccc(F)cc1)c1nc2ccccc2o1 | 800 | 
N#CCCN(NC(=O)NC1CCCCC1)c1nc2ccccc2o1 |  | ED40 (Rattus norvegicus [1]): inactive
Cc1cccc2oc(N(N)CCC#N)nc12 | 356 | 
N#CCCN(N)c1nc2cc(C(F)(F)F)ccc2o1 | 26 | ED50 (Rattus norvegicus [3]): 70 µmol/kg; ED50 (Rattus norvegicus [4]): 92 µmol/kg
Cc1ccc2oc(N(CCC#N)NC=O)nc2c1 | 168 | 
Cc1cc2oc(N(N)CCC#N)nc2cc1Cl | 36 | 
N#CCCN(N)c1nc2cc(-c3ccccc3)ccc2o1 |  | ED40 (Rattus norvegicus [1]): inactive
N#CCCN(NC=O)c1nc2ccccc2o1 | 142 | 

SMILES | ED40 (Rattus norvegicus [2]) [µM/kg] | further results
CN(C)S(=O)(=O)n1c(N(N)CCC#N)nc2ccccc21 |  | ED40 (Rattus norvegicus [1]): inactive
CC(=O)N(CCC#N)c1nc2ccccc2o1 |  | ED40 (Rattus norvegicus [1]): inactive
CS(=O)(=O)c1ccc2oc(N(N)CCC#N)nc2c1 | 407 | 
N#CCCN(N)c1nc2cc(F)ccc2o1 | 141 | 
Cc1nc(N(N)CCC#N)oc1C | 519 | 
COc1cc2nc(N(N)CCC#N)oc2cc1OC | 650 | 
CC(C#N)CN(N)c1nc2ccccc2o1 (stereo not given) | 210 | 
COC(=O)N(CCC#N)c1nc2ccccc2o1 |  | ED40 (Rattus norvegicus [1]): inactive
COc1ccc2oc(N(CCC#N)NC=O)nc2c1 | 200 | 
CCCN(N)c1nc2ccccc2o1 | 400 | 
NN(CCO)c1nc2ccccc2o1 | 1247 | 
Cc1cc(C)c2oc(N(N)CCC#N)nc2c1C | 115 | 
Cc1coc(N(N)CCC#N)n1 | 705 | 
N#CCCN(N)c1nc2cc(Oc3ccccc3)ccc2o1 |  | ED40 (Rattus norvegicus [1]): inactive
N#CCCN(N)c1nc2cc(C(=O)c3ccccc3)ccc2o1 |  | ED40 (Rattus norvegicus [1]): inactive
CC(C)(C)c1ccc2oc(N(N)CCC#N)nc2c1 | 345 | 
Cc1cc2nc(N(N)CCC#N)oc2cc1C | 413 | 
NN(CCSc1ccccc1)c1nc2ccccc2o1 |  | ED40 (Rattus norvegicus [1]): inactive
COc1ccc2nc(N(N)CCC#N)oc2c1 | 388 | 
CC(=O)NN(CCC#N)c1nc2ccccc2o1 | 402 | 
COCCN(N)c1nc2cc(C#N)ccc2o1 | 181 | 
CNN(CCC#N)c1nc2ccccc2o1 | 250 | 
N#CCCN(N)c1ccc(-c2ccccc2)nn1 | 672 | 
